# Reference: publication PMC9279629 (Acta Pharmaceutica Sinica. B, 2021)
# Tests used:
# PDE10A = PDE10A (Homo sapiens, UniProt Q9Y233); assay: PDE10A inhibition, fluorescence polarization; assay type: biochemical
# In short: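 Test compound was dissolved in DMSO, stored at −20 °C and tested in a 10-point, 3-fold serial dilution from a top concentration of 1 µmol/L (n = 3). Enzyme activity was read by fluorescence polarization, and IC50 was derived from the concentration–response data.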
# [1] = test system: PDE1A/B/C, PDE2A, PDE3A/B, PDE4A/B/C/D, PDE5A, PDE7A, PDE8A, PDE9A; assay: PDE selectivity panel, fluorescence polarization, single dose 5 μmol/L; assay type: biochemical; conditions: concentrations up to 5 μmol/L
# Sequence of PDE10A (Q9Y233 whole entry): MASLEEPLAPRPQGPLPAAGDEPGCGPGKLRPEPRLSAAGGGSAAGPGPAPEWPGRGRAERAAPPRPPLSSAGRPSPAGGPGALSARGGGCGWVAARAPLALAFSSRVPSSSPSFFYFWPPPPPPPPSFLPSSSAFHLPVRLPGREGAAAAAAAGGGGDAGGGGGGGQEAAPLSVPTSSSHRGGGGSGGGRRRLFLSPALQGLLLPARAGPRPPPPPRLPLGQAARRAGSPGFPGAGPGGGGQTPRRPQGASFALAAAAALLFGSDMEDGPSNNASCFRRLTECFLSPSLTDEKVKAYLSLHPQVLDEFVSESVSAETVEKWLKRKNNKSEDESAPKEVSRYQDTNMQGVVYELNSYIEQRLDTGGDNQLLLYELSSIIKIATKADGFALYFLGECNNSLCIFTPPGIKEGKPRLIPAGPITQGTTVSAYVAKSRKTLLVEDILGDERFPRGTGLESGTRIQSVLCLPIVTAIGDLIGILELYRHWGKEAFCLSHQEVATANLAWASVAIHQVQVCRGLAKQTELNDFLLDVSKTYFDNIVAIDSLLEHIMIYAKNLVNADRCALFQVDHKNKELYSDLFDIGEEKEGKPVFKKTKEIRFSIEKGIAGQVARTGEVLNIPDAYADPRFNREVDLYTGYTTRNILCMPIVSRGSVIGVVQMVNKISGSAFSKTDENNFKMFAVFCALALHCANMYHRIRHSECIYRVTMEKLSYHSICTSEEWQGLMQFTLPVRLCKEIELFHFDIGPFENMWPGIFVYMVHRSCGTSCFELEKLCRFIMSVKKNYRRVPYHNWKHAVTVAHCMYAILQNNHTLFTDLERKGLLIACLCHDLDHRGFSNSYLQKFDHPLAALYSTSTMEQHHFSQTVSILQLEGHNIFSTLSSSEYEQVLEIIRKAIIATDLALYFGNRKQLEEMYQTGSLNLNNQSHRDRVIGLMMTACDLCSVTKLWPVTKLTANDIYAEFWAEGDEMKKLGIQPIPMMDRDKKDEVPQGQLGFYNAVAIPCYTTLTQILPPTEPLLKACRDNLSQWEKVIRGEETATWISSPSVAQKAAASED
structure (smiles),measurement,setting,value
"Cc1ccc2c(=O)n(-c3ccc(F)cc3)c(CCN3C(=O)c4cccc(OC(C)C)c4C3=O)nc2c1 [compound 9, 2-(2-(3-(4-Fluorophenyl)-7-methyl-4-oxo-3,4-dihydroquinazolin-2-yl)ethyl)-4-isopropoxyisoindoline-1,3-dione]",IC50,PDE10A,2.07 nM
same,inhibition of other PDE subtypes,[1],no significant inhibition
